Measured values: publication PMC12371875 (Journal of Agricultural and Food Chemistry, 2025)
≈ marks a conversion by molar mass, not a printed value.

Assays:
rat intestinal maltase = assay: Kinetic study of α-glucosidase inhibition; type: biochemical
Outline: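 Rat intestinal α-glucosidase with test compound in phosphate buffer pH 6.9. Maltose was varied over 2–10 mM, with and without inhibitor, and the mixture was incubated at 37 °C for 10 min. […] Inhibition type came from Lineweaver–Burk plots. Ki and Ki′ came from secondary plots of slopes and intercepts versus inhibitor concentration.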

rat intestinal sucrase = rat intestinal sucrase (Rattus norvegicus, UniProt P23739); assay: Kinetic study of α-glucosidase inhibition; type: biochemical
Outline: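 Test compound in phosphate buffer pH 6.9 with rat intestinal α-glucosidase. Sucrose was varied over 20–100 mM, with and without inhibitor, and incubated at 37 °C for 40 min. […] Lineweaver–Burk plots gave the inhibition type. Secondary plots of slopes and intercepts against inhibitor concentration gave Ki and Ki′.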

yeast α-glucosidase = settings: ref Suttithumsatid and co-workers, 2022; cited from earlier work
[1] = dissociation constant of ESI complex, secondary plots

rat intestinal sucrase, sequence (P23739 whole entry): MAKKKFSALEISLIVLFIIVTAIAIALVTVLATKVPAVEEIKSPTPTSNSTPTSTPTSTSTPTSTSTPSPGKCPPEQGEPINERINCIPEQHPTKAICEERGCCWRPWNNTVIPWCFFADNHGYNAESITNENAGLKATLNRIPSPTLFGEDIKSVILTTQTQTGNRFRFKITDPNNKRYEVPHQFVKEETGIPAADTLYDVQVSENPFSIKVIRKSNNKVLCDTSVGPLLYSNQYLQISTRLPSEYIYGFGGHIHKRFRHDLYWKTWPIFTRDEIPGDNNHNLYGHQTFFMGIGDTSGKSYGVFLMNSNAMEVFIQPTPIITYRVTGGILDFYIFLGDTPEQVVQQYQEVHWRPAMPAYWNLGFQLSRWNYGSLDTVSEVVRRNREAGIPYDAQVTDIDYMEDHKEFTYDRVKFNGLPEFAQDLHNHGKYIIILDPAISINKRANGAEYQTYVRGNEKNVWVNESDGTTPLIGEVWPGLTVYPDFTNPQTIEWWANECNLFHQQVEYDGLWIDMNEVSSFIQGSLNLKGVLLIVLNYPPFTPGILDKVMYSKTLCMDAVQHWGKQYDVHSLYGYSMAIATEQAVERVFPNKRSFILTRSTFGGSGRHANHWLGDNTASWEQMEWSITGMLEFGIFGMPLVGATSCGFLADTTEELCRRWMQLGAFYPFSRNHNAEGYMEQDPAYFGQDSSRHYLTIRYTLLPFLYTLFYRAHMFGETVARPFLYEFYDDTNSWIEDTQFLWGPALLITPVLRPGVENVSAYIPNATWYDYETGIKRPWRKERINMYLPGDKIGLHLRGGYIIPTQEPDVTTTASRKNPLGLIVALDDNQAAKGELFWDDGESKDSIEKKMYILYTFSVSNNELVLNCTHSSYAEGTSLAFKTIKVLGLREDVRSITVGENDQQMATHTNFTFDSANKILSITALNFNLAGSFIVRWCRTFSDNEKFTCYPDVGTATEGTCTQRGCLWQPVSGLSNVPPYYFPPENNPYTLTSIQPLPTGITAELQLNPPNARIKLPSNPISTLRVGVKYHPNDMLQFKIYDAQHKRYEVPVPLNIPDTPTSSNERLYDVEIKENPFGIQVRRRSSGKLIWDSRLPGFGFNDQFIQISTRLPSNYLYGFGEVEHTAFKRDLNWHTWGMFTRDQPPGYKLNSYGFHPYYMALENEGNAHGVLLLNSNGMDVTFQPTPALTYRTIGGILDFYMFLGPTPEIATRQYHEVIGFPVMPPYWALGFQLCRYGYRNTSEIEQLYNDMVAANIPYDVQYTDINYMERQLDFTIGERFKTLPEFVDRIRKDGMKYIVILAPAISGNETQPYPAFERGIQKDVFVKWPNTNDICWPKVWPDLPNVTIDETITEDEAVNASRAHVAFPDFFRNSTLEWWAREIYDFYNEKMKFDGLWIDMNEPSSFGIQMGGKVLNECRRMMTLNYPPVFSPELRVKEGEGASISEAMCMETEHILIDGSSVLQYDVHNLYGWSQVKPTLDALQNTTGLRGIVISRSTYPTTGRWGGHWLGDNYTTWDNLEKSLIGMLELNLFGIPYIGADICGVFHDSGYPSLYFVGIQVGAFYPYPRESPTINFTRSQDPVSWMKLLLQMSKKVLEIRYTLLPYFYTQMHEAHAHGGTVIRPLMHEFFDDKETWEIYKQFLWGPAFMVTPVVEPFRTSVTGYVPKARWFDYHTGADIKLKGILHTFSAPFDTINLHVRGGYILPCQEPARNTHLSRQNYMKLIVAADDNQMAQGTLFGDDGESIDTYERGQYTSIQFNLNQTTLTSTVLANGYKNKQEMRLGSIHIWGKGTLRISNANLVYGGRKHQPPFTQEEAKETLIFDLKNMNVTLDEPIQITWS

Row | SMILES | Inhibition type, maltase (rat intestinal maltase; Lineweaver–Burk plots, maltose 2–10 mM) | Ki′, maltase (rat intestinal maltase; [1]) [µM] | Inhibition type, sucrase (rat intestinal sucrase; Lineweaver–Burk plots, sucrose 20–100 mM) | Ki′, sucrase (rat intestinal sucrase; [1]) [µM] | IC50, yeast α-glucosidase inhibition (yeast α-glucosidase) [µg/mL]
1 | CCCCCc1cc(O)c2c(c1)OC(C)(C)c1ccc(C)cc1-2 [Compound 15, cannabinol] | Uncompetitive | 196.4 | Uncompetitive | 434.8 | 
2 | C=C(C)[C@@H]1CCC(C)=C[C@H]1c1c(O)cc(CCCCC)cc1O [CBD] |  |  |  |  | 5.5 (≈ 17.5 µM)
